KCNQ1 act: potentiators or activators of KCNQ1 channel, primary screen, cell-based, thallium flux, high-throughput. 310,000 tested, 0.35% active. B-score at 10 µM. Potassium voltage-gated channel subfamily KQT member 1 (Homo sapiens), P51787. CHO-K1 KCNQ1, thallium flux FluxOR fluorescence; stronger effect = higher value;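 active means fluorescence ratio B-score, a plate-corrected score, at least three library SD, with initial intensity B-score within 5 SD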
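Material: CHO-K1 cells stably expressing KCNQ1. Medium: assay buffer for compound exposure, DMSO matched across wells. Reagent: K+/Tl+ depolarizing stimulus. Compound dosing: single-concentration screen. Times: 37 °C overnight plating, 90-min dark dye load, 20-min compound pretreatment. Technique: FluxOR Tl+ flux fluorescence.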
KCNK3 inh: human KCNK3 channel inhibitors, primary screen, CHO cells, FluxOR thallium flux, B-score; Potassium channel subfamily K member 3 (Homo sapiens), O14649; FluxOR fluorescence; stronger effect = lower value; B-score at 10 µM; 340,000 tested, 0.84% active; AID 602410, 2012;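 active means B-score under library mean minus 4 SD, starting fluorescence ratio at most library mean plus 5 SD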;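 further: more negative B-score means stronger inhibition of thallium flux through KCNK3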
Kir21 inh: inhibitors of mouse Kir2.1 inward-rectifier potassium channel; Inward rectifier potassium channel 2 (Mus musculus), P35561; HEK293-Kir2.1, FluxOR thallium flux fluorescence; stronger effect = lower value; B-score at 10 µM; 310,000 tested, 0.85% active; AID 1672, 2009;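 active means fluorescence ratio B-score at or below minus 3 SD of library scores, with starting-brightness B-score within 2 SD, cut at about -4.2 in these data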;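 further: channel flux triggered by added potassium and thallium sulfate stimulus; B-score of peak minus minimum fluorescence over baseline after thallium stimulus; more negative B-score means stronger Kir2.1 block with less thallium influx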
Target sequence (P35561 whole entry, looked up): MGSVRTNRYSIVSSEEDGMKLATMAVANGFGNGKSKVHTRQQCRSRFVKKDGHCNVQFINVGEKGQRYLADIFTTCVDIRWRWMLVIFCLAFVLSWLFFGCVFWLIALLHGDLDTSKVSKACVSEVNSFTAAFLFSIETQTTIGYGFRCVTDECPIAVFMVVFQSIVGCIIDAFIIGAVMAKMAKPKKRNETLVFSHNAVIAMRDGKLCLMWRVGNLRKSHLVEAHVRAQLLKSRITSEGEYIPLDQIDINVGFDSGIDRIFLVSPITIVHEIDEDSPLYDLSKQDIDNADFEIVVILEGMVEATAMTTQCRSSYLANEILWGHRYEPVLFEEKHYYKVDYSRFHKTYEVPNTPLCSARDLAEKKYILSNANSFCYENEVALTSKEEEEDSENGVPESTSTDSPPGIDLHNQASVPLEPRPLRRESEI
KCNK9 block: KCNK9 potassium channel inhibitors, primary screen, HEK293 cells, thallium flux. FluxOR thallium flux fluorescence; stronger effect = lower value. B-score at 10 µM. AID 488922, 2010. 310,000 tested, 1.2% active;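 active means ratio B-score over 3 SD below the library mean, with starting fluorescence within 5 SD of its mean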;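 further: negative B-score means less thallium flux so channel inhibition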
hERG rescue: hERG rescue from dofetilide block, primary screen, cell-based, CHO-hERG, FluxOR thallium flux, dofetilide IC70; AID 1511, 2009; dofetilide IC70 present; activation (rescue from dofetilide block), less the hit threshold, % at 10 µM; 310,000 tested, 0.51% active;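 active means activation above the mean of controls blocked by dofetilide plus 5 SD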;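 further: thallium influx through hERG after potassium depolarization seen as dye fluorescence rise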
KCNQ1 inh: inhibitors of human KCNQ1 channel, primary screen, cell-based, thallium flux, high-throughput. 310,000 tested, 1.3% active. B-score at 10 µM. AID 2642, 2010. CHO-K1 KCNQ1, FluxOR thallium flux fluorescence; stronger effect = higher value;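 active means compounds whose thallium flux B-score, printed positive for inhibition, exceeds three library SD while starting fluorescence stays within three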;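 further: channel opened by potassium depolarization with thallium stimulus after 20 min compound exposure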
* marks the source's active call; other numbers are inactive results; i = inactive; . = no result shown. A selection: hits, their analogues and other compounds. The true share with any hit is near 3.8%.

SMILES	KCNQ1 act	KCNK3 inh	Kir21 inh	KCNK9 block	hERG rescue	KCNQ1 inh
CC[C@@](C)(NS(=O)(=O)OCC(Cl)(Cl)Cl)c1ccccc1	i	i	-5.11*	i	-7.5	i
O=C(Nc1ccccc1Br)c1cc(=O)c2ccccc2o1	i	i	0.72	i	-8.5	i
Cc1ccc(CNC(=O)c2cn(C3CCCCC3)c(=O)c3c2c2ccccc2n3C)o1	i	-9.41*	0.44	i	-7.7	i
CC(=O)NNC(=O)c1sc(=S)n2c1[nH]c(=O)c1sccc12	i	i	0.06	i	-10.1	i
O=C(O)c1ccc(N2C(=O)CC(N3CCN(c4ccc(Cl)cc4)CC3)C2=O)cc1 (stereo not drawn)	i	i	1.05	i	0.1	i
Cn1nnnc1SCC(=O)N1c2ccccc2Sc2ccc(Cl)cc21	.	-10.3*	.	.	.	.
CC(C)(C)c1ccc(OCCCNC2CCCC2)cc1	i	i	-4.26*	i	-12.3	i
CC(C)Cc1nnc(NC(=O)C2=COCCO2)s1	.	i	.	.	.	.
COc1ccccc1CNCC(=O)Nc1ccccc1-n1cccc1	i	i	-4.54*	i	-11.9	i
CCOC(=O)N1CCN(Cc2c(NC(=O)c3ccco3)sc(C)c2C)CC1	i	i	-0.05	i	-4.2	i
COc1ccccc1N1C(=O)S/C(=C\c2ccc(C)s2)C1=O	i	i	0.08	i	4.8*	i
CCOc1cc(C2NC(=O)NC(C)=C2C(=O)OCC2CCCCC2)ccc1O (stereo not drawn)	i	i	-0.9	i	-6.2	i
CC(C)c1ccc2c(c1)C(c1cccs1)=NNC(c1ccncc1)=N2	i	i	-0.06	-7.43*	-5.1	i
COc1ccc(CN(C)C(=O)c2cc(-c3ccccc3)nc3ccc(C)cc23)c(OC)c1OC	i	i	-0.8	i	-34.0	6*
CC(C)(CSc1ccccn1)NS(=O)(=O)c1ccc(Cl)cc1	i	i	-5.09*	i	-9.6	i
COc1ccc(Cc2nnc(NC(=O)c3ccccc3)s2)cc1OC	i	i	0.69	i	-3.4	i
N#Cc1c[nH]n2c(=O)c3c(nc12)CCCC3	i	.	-0.12	i	5.4*	i
Nc1cc2c(cc1Br)-c1ccccc1C2=NO	.	i	.	.	.	.
Cc1cc(C)nc(SSc2nc(C)cc(C)n2)n1	i	i	0.03	i	5.6*	i
COCC(=O)N(Cc1ccccc1)c1ccccn1	i	i	-0.87	i	-0.5	i
COc1ccc(C(C(=O)NCC2CCCO2)N(C(=O)CNC(=O)c2cccs2)c2ccc(C)cc2)cc1OC (stereo not drawn)	i	i	0.23	i	-6.1	i
O=C(N/N=C/c1ccc2cccc(OCc3ccccc3)c2n1)c1ccc(Br)cc1	i	i	2.81	i	11.4*	i
CC(C)(C)c1cc(C(=O)NNC(=O)c2ccc(Cl)cc2)no1	18*	i	0.09	i	5.7*	i
Nc1nc(O)c(N=Nc2ccc(S(N)(=O)=O)cc2)c(=O)[nH]1	i	.	0.52	i	4.8*	i
C=CCn1c(O)c(N=NC(=S)Nc2ccccc2F)c2cc(S(=O)(=O)N3CCOCC3)ccc21	10*	i	-0.01	i	5.9*	i
SMILES	KCNQ1 act	KCNK3 inh	Kir21 inh	KCNK9 block	hERG rescue	KCNQ1 inh
CC1CCN(C(=O)CCNS(=O)(=O)c2ccc3c(c2)c(=O)n(C)c(=O)n3C)CC1	i	i	0.31	i	-5.8	i
CN(C(=S)NC(=O)c1ccccc1)C1CCCCC1	11*	i	0.59	i	15.1*	i
Cc1cccc(CSc2nnc([C@@H]3CCCN3C(=O)OC(C)(C)C)o2)c1	i	i	-6.02*	i	-14.0	i
CC(C)(C)c1ccccc1OCCOCCNCc1ccccc1	i	i	-9.28*	i	-7.4	i
Cc1ccnc(NS(=O)(=O)c2ccc(NC(=O)c3ccc(Cl)cc3[N+](=O)[O-])cc2)n1	i	i	0.05	i	-5.6	i
CC(C)NC(=S)N/N=C1\CCCCc2ccccc21	i	i	-2.19	i	-0.2	i
O=C1c2cccc3c(N4CCCCC4)ccc(c23)C(=O)N1c1ccccn1	i	i	-0.67	-7.59*	-19.6	8*
O=C(Cc1cccs1)Nc1nc(-c2ccc(F)cc2F)cs1	i	i	0.29	-7.53*	-5.2	i
O=C(CN1CCCc2ccccc21)N/N=C/c1c(O)ccc2ccccc12	i	i	0.08	i	-5.4	7*
CC(NCc1cccc(OCc2ccccc2)c1)C(O)c1ccccc1 (stereo not drawn)	i	i	-10.5*	i	-20.3	i
COc1ccccc1CNS(=O)(=O)c1cc(C)ccc1OC	i	i	-5.64*	i	-7.4	i
CC(C)Oc1ccc(CNC(=O)CC(c2ccccc2)c2cc(Cl)ccc2O)cc1 (stereo not drawn)	i	i	0.16	-7.32*	-13.2	7*
COc1cccc2cc(CC(=O)c3ccc(C)c(C)c3)c(=O)oc12	i	i	-1.19	i	-0.7	i
Cc1ccc(NC(=O)c2cc(S(=O)(=O)N3CCC4(CC3)OCCO4)ccc2F)cc1	i	i	-0.53	i	-9.3	i
CSc1ccc(CN2CCC(Oc3ccc(C(=O)N4CCCC4)cc3)CC2)cc1	i	i	-4.4*	i	-8.5	i
CCCCC(C(=O)NC1CCCC1)N(Cc1ccccc1)C(=O)c1snc(C(N)=O)c1N (stereo not drawn)	i	i	1.19	i	-12.3	10*
CCCCCCOC(=O)C[N+](C)(C)CCOC1CC2CCC1(C)C2(C)C (stereo not drawn)	i	i	-7.74*	i	-28.8	9*
COc1ccc([C@H]2CC(=O)C=C(c3ccc(Oc4ccccc4)cc3)C2)cc1OC	.	i	.	.	.	.
Cc1ccc(Cl)cc1N1CCN(C(=O)C2CCN(S(=O)(=O)c3c(C)nn(C)c3C)CC2)CC1	i	i	0.2	i	-11.4	i
COc1cccc(C2CC(c3ccc(C)cc3)=NN2C(=O)c2ccccc2F)c1OC (stereo not drawn)	i	i	1.61	i	-2.1	i

Source: PubChem BioAssay
